Experiments:
Format in all cases: functional
SNB-19 = test: Cytotoxicity against human SNB19 cells assessed as cell growth at 10 uM after 48 hrs by SRB assay; settings: SNB-19, 48 h, read-out: Activity
Summary of the method: (§1)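 NCI-60 single-dose screen. Cell lines grown in RPMI 1640 with 5% FBS and 2 mM L-glutamine, plated at 5000–40,000 cells/well according to doubling time, then preincubated 24 h at 37 °C in 5% CO2. Compounds dissolved in DMSO, tested at 10^-5 M for 48 h. Adherent cells fixed with cold TCA (10% final) and stained with 0.4% SRB in 1% acetic acid. Growth expressed as percent of untreated control.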

SF-539 = test: Cytotoxicity against human SF539 cells assessed as cell growth at 10 uM after 48 hrs by SRB assay; settings: SF-539, 48 h, read-out: Activity; summary of the method: as §1
SF-268 = test: Cytotoxicity against human SF268 cells assessed as cell growth at 10 uM after 48 hrs by SRB assay; settings: SF-268, 48 h, read-out: Activity; summary of the method: as §1
KM12 = test: Cytotoxicity against human KM12 cells assessed as cell growth at 10 uM after 48 hrs by SRB assay; settings: KM12, 48 h, read-out: Activity; summary of the method: as §1
HT-29 = test: Cytotoxicity against human HT-29 cells assessed as cell growth at 10 uM after 48 hrs by SRB assay; settings: HT-29, 48 h, read-out: Activity; summary of the method: as §1
HCT-15 = test: Cytotoxicity against human HCT15 cells assessed as cell growth at 10 uM after 48 hrs by SRB assay; settings: HCT-15, 48 h, read-out: Activity; summary of the method: as §1
HCC 2998 = test: Cytotoxicity against human HCC2998 cells assessed as cell growth at 10 uM after 48 hrs by SRB assay; settings: HCC 2998, 48 h, read-out: Activity; summary of the method: as §1
NCI-H522 = test: Cytotoxicity against human NCI-H522 cells assessed as cell growth at 10 uM after 48 hrs by SRB assay; settings: NCI-H522, 48 h, read-out: Activity; summary of the method: as §1
NCI-H23 = test: Cytotoxicity against human NCI-H23 cells assessed as cell growth at 10 uM after 48 hrs by SRB assay; settings: NCI-H23, 48 h, read-out: Activity; summary of the method: as §1
NCI-H226 = test: Cytotoxicity against human NCI-H226 cells assessed as cell growth at 10 uM after 48 hrs by SRB assay; settings: NCI-H226, 48 h, read-out: Activity; summary of the method: as §1
HOP-92 = test: Cytotoxicity against human HOP92 cells assessed as cell growth at 10 uM after 48 hrs by SRB assay; settings: HOP-92, 48 h, read-out: Activity; summary of the method: as §1
SR = test: Cytotoxicity against human SR cells assessed as cell growth at 10 uM after 48 hrs by SRB assay; settings: read-out: Activity
Summary of the method: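 Leukemia line, NCI-60 single-dose screen at 10^-5 M. Cells are grown in RPMI 1640 with 5% FBS and 2 mM L-glutamine, plated by doubling time, and preincubated 24 h at 37 °C with 5% CO2. After 48 h drug exposure, settled cells are fixed with 80% TCA (final 16%) and stained with SRB. Percent growth is calculated against untreated control and time-zero plates.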

CCRF-CEM = test: Cytotoxicity against human CCRF-CEM cells assessed as cell growth at 10 uM after 48 hrs by SRB assay; settings: read-out: Activity; summary of the method: as §1
T47D = test: Cytotoxicity against human T47D cells assessed as cell growth at 10 uM after 48 hrs by SRB assay; settings: read-out: Activity
Summary of the method: (§2)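 NCI-60 single-dose screen at 10^-5 M. Adherent lines are grown in RPMI 1640 with 5% FBS and 2 mM L-glutamine, seeded at 5000–40,000 cells/well by doubling time, and preincubated 24 h at 37 °C in 5% CO2. Drug is added from DMSO stock diluted in medium, then 48 h. Cells are fixed in cold TCA (final 10%) for 60 min and stained with 0.4% SRB in 1% acetic acid. Growth is expressed as % of untreated control using time-zero plates.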

BT-549 = test: Cytotoxicity against human BT549 cells assessed as cell growth at 10 uM after 48 hrs by SRB assay; settings: BT-549, 48 h, read-out: Activity; summary of the method: as §1
PC-3 = test: Cytotoxicity against human PC3 cells assessed as cell growth at 10 uM after 48 hrs by SRB assay; settings: PC-3, 48 h, read-out: Activity; summary of the method: as §1
[1] = Cytotoxicity against human UO31 cells assessed as cell growth at 10 uM after 48 hrs by SRB assay; settings: UO-31, 48 h, read-out: Activity; summary of the method: as §2
TK-10 = test: Cytotoxicity against human TK10 cells assessed as cell growth at 10 uM after 48 hrs by SRB assay; settings: TK-10, 48 h, read-out: Activity; summary of the method: as §2
ACHN = test: Cytotoxicity against human ACHN cells assessed as cell growth at 10 uM after 48 hrs by SRB assay; settings: read-out: Activity; summary of the method: as §1
A498 = test: Cytotoxicity against human A498 cells assessed as cell growth at 10 uM after 48 hrs by SRB assay; settings: A498, 48 h, read-out: Activity; summary of the method: as §1
SK-OV-3 = test: Cytotoxicity against human SKOV3 cells assessed as cell growth at 10 uM after 48 hrs by SRB assay; settings: SK-OV-3, 48 h, read-out: Activity; summary of the method: as §1
[2] = Cytotoxicity against human NCI-ADR-RES cells assessed as cell growth at 10 uM after 48 hrs by SRB assay; settings: read-out: Activity; summary of the method: as §1
OVCAR-8 = test: Cytotoxicity against human OVCAR8 cells assessed as cell growth at 10 uM after 48 hrs by SRB assay; settings: OVCAR-8, 48 h, read-out: Activity; summary of the method: as §1
[3] = Cytotoxicity against human OVCAR4 cells assessed as cell growth at 10 uM after 48 hrs by SRB assay; settings: OVCAR-4, 48 h, read-out: Activity; summary of the method: as §1
SK-MEL-5 = test: Cytotoxicity against human SK-MEL-5 cells assessed as cell growth at 10 uM after 48 hrs by SRB assay; settings: SK-MEL-5, 48 h, read-out: Activity; summary of the method: as §1
MDA-MB-435 = test: Cytotoxicity against human MDA-MB-435 cells assessed as cell growth at 10 uM after 48 hrs by SRB assay; settings: MDA-MB-435, 48 h, read-out: Activity; summary of the method: as §1
M14 = test: Cytotoxicity against human M14 cells assessed as cell growth at 10 uM after 48 hrs by SRB assay; settings: M14, 48 h, read-out: Activity; summary of the method: as §1
Malme-3M = test: Cytotoxicity against human MALME-3M cells assessed as cell growth at 10 uM after 48 hrs by SRB assay; settings: read-out: Activity; summary of the method: as §1
SNB-75 = test: Cytotoxicity against human SNB75 cells assessed as cell growth at 10 uM after 48 hrs by SRB assay; settings: SNB-75, 48 h, read-out: Activity; summary of the method: as §1

Structure (SMILES) | growth at 10 µM (SNB-19) | growth at 10 µM (SF-539) | growth at 10 µM (SF-268) | growth at 10 µM (KM12) | growth at 10 µM (HT-29) | growth at 10 µM (HCT-15) | growth at 10 µM (HCC 2998) | growth at 10 µM (NCI-H522) | growth at 10 µM (NCI-H23) | growth at 10 µM (NCI-H226) | growth at 10 µM (HOP-92) | growth at 10 µM (SR) | growth at 10 µM (CCRF-CEM) | growth at 10 µM (T47D) | growth at 10 µM (BT-549) | growth at 10 µM (PC-3) | growth at 10 µM [1] | growth at 10 µM (TK-10) | growth at 10 µM (ACHN) | growth at 10 µM (A498) | other results
Cc1cc(C)n(-c2cn3c(-c4ccccc4)csc3n2)n1 | 96.5% | 94% | 98.4% | 104% | 97.6% | 95% | 105% | 88.4% | 95.4% | 88.3% | 86% | 80.9% | 95.4% | 87.2% | 95.3% | 88.7% | 59.2% | 124% | 83.8% | 111% | growth at 10 µM (SK-OV-3): 89.9%; growth at 10 µM [2]: 95.5%; growth at 10 µM (OVCAR-8): 95.9%; growth at 10 µM [3]: 93%; growth at 10 µM (SK-MEL-5): 94.2%; growth at 10 µM (MDA-MB-435): 96.9%; growth at 10 µM (M14): 95.4%; growth at 10 µM (Malme-3M): 94.1%; growth at 10 µM (SNB-75): 64.1%
Cc1cc(C)n(-c2cn3c(-c4ccc(Cl)cc4)csc3n2)n1 | 92.8% | 104% | 102% | 99.9% | 87% | 95.5% | 102% | 75.3% | 91% | 81.5% | 74.7% | 65.8% | 87.8% | 80.7% | 113% | 79.1% | 89.6% | 128% | 91% | 85.7% | growth at 10 µM (SK-OV-3): 93.4%; growth at 10 µM [2]: 100%; growth at 10 µM (OVCAR-8): 91.5%; growth at 10 µM [3]: 81.9%; growth at 10 µM (SK-MEL-5): 85.5%; growth at 10 µM (MDA-MB-435): 94.5%; growth at 10 µM (M14): 101%; growth at 10 µM (Malme-3M): 93.1%; growth at 10 µM (SNB-75): 69.2%
Cc1ccc(-c2csc3nc(-n4nc(C)cc4C)cn23)cc1 | 100% | 109% | 112% | 108% | 104% | 101% | 107% | 91.8% | 93.3% | 94.8% | 78% | 81% | 96% | 98.2% | 125% | 84.7% | 94.4% | 141% | 90.7% | 103% | growth at 10 µM (SK-OV-3): 101%; growth at 10 µM [2]: 98.5%; growth at 10 µM (OVCAR-8): 96%; growth at 10 µM [3]: 97.8%; growth at 10 µM (SK-MEL-5): 98.9%; growth at 10 µM (MDA-MB-435): 94.6%; growth at 10 µM (M14): 104%; growth at 10 µM (Malme-3M): 114%; growth at 10 µM (SNB-75): 85.9%
